Measured values as given in ChEMBL document CHEMBL1122917, “Vinblastin-23-oyl amino acid derivatives: chemistry, physicochemical data, toxicity, and antitumor activities against P388 and L1210 leukemias” (J Med Chem, 1985).

Tests used:
Mus musculus [1] = assay: Number of survivors of DBA2 mice on 60th day after inoculation with L1210 leukemia cell line intraperitoneally at a dose of 0.33 mg/kg/day; 0/10; format: functional; conditions: route intraperitoneal
Mus musculus [2] = assay: Percent increase in life span at dose 11 mg/kg/day in 10 mice implanted with P388 leukemia cell line; format: functional
Summary of the method: (§1)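 Female DBA2 mice inoculated iv on day 0 with 10^4 P388 cells; single iv treatment on day 1 with drug as sulfate salt in physiological saline. Survival followed; %ILS from all deaths and survivors as (T/C × 100) − 100, maximal MST 30 days; survivors counted on days 30 and 60. Most experiments confirmed three times.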

Mus musculus [3] = assay: Number of survivors on 30th day at dose 6 mg/kg/day in 10 mice implanted with P388 leukemia cell line; 0 /10; format: functional
Mus musculus [4] = assay: Number of survivors on 30th day at dose 9 mg/kg/day in 10 mice implanted with P388 leukemia cell line; […]; format: functional
Mus musculus [5] = assay: Number of survivors of DBA2 mice on 60th day after inoculation with L1210 leukemia cell line intraperitoneally at a dose of 1 mg/kg/day; 0/10; format: functional; conditions: route intraperitoneal
Mus musculus [6] = assay: Percent increase in life span of DBA2 mice after inoculation with L1210 leukemia intravenously at a dose of 3.5 mg/kg per day; format: functional; conditions: route intravenous
Mus musculus [7] = assay: Number of survivors of DBA2 mice on 60th day after inoculation with L1210 leukemia cell line intravenously at a dose of 6.5 mg/kg/day; 0/10; format: functional; conditions: route intravenous
Mus musculus [8] = assay: Number of survivors of DBA2 mice on 60th day after inoculation with L1210 leukemia cell line intraperitoneally at a dose of 0.22 mg/kg/day; 0/10; format: functional; conditions: route intraperitoneal
Mus musculus [9] = assay: Percent increase in life span at dose 6 mg/kg/day in 7 mice implanted with P388 leukemia cell line for 1,8,15 schedule days from Exp-1; format: functional
Mus musculus [10] = assay: Percent increase in life span at dose 10 mg/kg/day in 7 mice implanted with P388 leukemia cell line for 1,8,15 schedule days; format: functional
Mus musculus [11] = assay: Number of survivors on 60th day at dose 5 mg/kg/day in 9 mice implanted with P388 leukemia cell line; 0/10; format: functional
Mus musculus [12] = assay: Number of survivors of DBA2 mice on 30th day after inoculation with L1210 leukemia cell line intravenously at a dose of 10 mg/kg/day; 0/10; format: functional; conditions: route intravenous
Mus musculus [13] = assay: Number of survivors on 30th day at dose 7 mg/kg/day in 10 mice implanted with P388 leukemia cell line; 2/10; format: functional
Mus musculus [14] = assay: Number of survivors on 30th day at dose 8 mg/kg/day in 10 mice implanted with P388 leukemia cell line; 8/10; format: functional
Mus musculus [15] = assay: Number of survivors on 60th day at dose 7 mg/kg/day in 9 mice implanted with P388 leukemia cell line; 0/9; format: functional
Mus musculus [16] = assay: Number of survivors on 60th day at dose 2.5 mg/kg/day in 10 mice implanted with P388 leukemia cell line; 0/10; format: functional
Mus musculus [17] = assay: Percent increase in life span at dose 2.5 mg/kg/day in 7 mice implanted with P388 leukemia cell line for 1,8,15 scheduled days from Exp-1; format: functional
Mus musculus [18] = assay: Number of survivors on 30th day at dose 5 mg/kg/day in 10 mice implanted with P388 leukemia cell line; 0/10; format: functional
Mus musculus [19] = assay: Number of survivors on 30th day at dose 8 mg/kg/day in 10 mice implanted with P388 leukemia cell line; 0/10; format: functional
Mus musculus [20] = assay: Number of survivors of DBA2 mice on 30th day after inoculation with L1210 leukemia cell line intravenously at a dose of 2.5 mg/kg/day; 0/11; format: functional; conditions: route intravenous
Mus musculus [21] = assay: Percent increase in life span of BDF1 mice after inoculation with P388 leukemia cells intraperitoneally at a dose of 0.30 mg/kg per day for 1-9 scheduled days; conditions: P388, ip
Mus musculus [22] = assay: Percent increase in life span of DBA2 mice after inoculation with L1210 leukemia intravenously at a dose of 58 mg/kg per day; format: functional; conditions: route intravenous
Mus musculus [23] = assay: Number of survivors on 60th day at dose 55 mg/kg/day in 10 mice implanted with P388 leukemia cell line for 1,5,9 scheduled days; 1/10; format: functional
Mus musculus [24] = assay: Number of survivors on 60th day at dose 56 mg/kg/day in 10 mice implanted with P388 leukemia cell line; 2/10; format: functional
Mus musculus [25] = assay: Number of survivors on 60th day at dose 60 mg/kg/day in 10 mice implanted with P388 leukemia cell line 1,5,9 scheduled days; 3/10; format: functional
Mus musculus [26] = assay: Number of survivors on 60th day at dose 60 mg/kg/day in 10 mice implanted with P388 leukemia cell line for 1st scheduled day; 0/9; format: functional
Mus musculus [27] = assay: Percent increase in life span at dose 40 mg/kg/day in 10 mice implanted with P388 leukemia cell line; format: functional; summary of the method: as §1
Mus musculus [28] = assay: Percent increase in life span at dose 55 mg/kg/day in 10 mice implanted with P388 leukemia cell line; format: functional; summary of the method: as §1
Mus musculus [29] = assay: Number of survivors on 60th day at dose 75 mg/kg/day in 7 mice implanted with P388 leukemia cell line for 1,8,15 scheduled days in Exp-2; 2/10; format: functional
Mus musculus [30] = assay: Percent increase in life span at dose 60 mg/kg/day in 10 mice implanted with P388 leukemia cell line for 1,5,9 schedule days; format: functional
Mus musculus [31] = assay: Percent increase in life span at dose 60 mg/kg/day in 10 mice implanted with P388 leukemia cell line for 1st schedule day; format: functional
Mus musculus [32] = assay: Percent increase in life span at dose 65 mg/kg/day in 10 mice implanted with P388 leukemia cell line for 1st schedule day; format: functional
Mus musculus [33] = assay: Percent increase in life span at dose 65 mg/kg/day in 7 mice implanted with P388 leukemia cell line for 1,8,15 schedule day in Exp-1; format: functional
Mus musculus [34] = assay: Number of survivors on 30th day at dose 40 mg/kg/day in 10 mice implanted with P388 leukemia cell line; 5/10; format: functional
Mus musculus [35] = assay: Number of survivors on 60th day at dose 60 mg/kg/day in 10 mice implanted with P388 leukemia cell line; 3/10; format: functional
Mus musculus [36] = assay: Number of survivors on 60th day at dose 70 mg/kg/day in 10 mice implanted with P388 leukemia cell line; 0/11; format: functional
Mus musculus [37] = assay: Number of survivors on 30th day at dose 50 mg/kg/day in 10 mice implanted with P388 leukemia cell line; 7/10; format: functional
Mus musculus [38] = assay: Number of survivors on 30th day at dose 55 mg/kg/day in 10 mice implanted with P388 leukemia cell line for1,5,9 scheduled days; 2/10; format: functional
Mus musculus [39] = assay: Number of survivors of DBA2 mice on 60th day after inoculation with L1210 leukemia cell line intravenously at a dose of 70 mg/kg/day; 0/10; format: functional; conditions: route intravenous
Mus musculus [40] = assay: Number of survivors on 30th day at dose 70 mg/kg/day in 10 mice implanted with P388 leukemia cell line; 5/11; format: functional

SMILES: CC[C@]1(O)C[C@@H]2CN(CCc3c([nH]c4ccccc34)[C@@](C(=O)OC)(c3cc4c(cc3OC)N(C)[C@H]3[C@@](O)(C(=O)OC)[C@H](OC(C)=O)[C@]5(CC)C=CCN6CC[C@]43[C@@H]65)C2)C1 [VINBLASTINE]
- Survivors (Mus musculus [1]): 0
- ILS at 11 mg/kg/day (Mus musculus [2]): -40%
- Survivors (Mus musculus [3]): 0
- Survivors (Mus musculus [4]): 1

SMILES: CC[C@]1(O)C[C@H]2CN(CCc3c([nH]c4ccccc34)[C@@](C(=O)OC)(c3cc4c(cc3OC)N(C=O)[C@H]3[C@@](O)(C(=O)OC)[C@H](OC(C)=O)[C@]5(CC)C=CCN6CC[C@]43[C@@H]65)C2)C1 [VINCRISTINE]
- Survivors (Mus musculus [5]): 0
- ILS at 3.5 mg/kg/day (Mus musculus [6]): 14.7%
- Survivors (Mus musculus [7]): 0
- Survivors (Mus musculus [8]): 0

SMILES: CCOC(=O)[C@@H](NC(=O)[C@@]1(O)[C@H](O)[C@]2(CC)C=CCN3CC[C@@]4(c5cc([C@@]6(C(=O)OC)C[C@H]7C[N@](CCc8c6[nH]c6ccccc86)C[C@](O)(CC)C7)c(OC)cc5N(C)[C@@]14C)[C@@H]32)[C@@H](C)CC
- ILS at 6 mg/kg/day (Mus musculus [9]): 150%
- ILS at 10 mg/kg/day (Mus musculus [10]): 41%
- Survivors (Mus musculus [11]): 0
- Survivors (Mus musculus [12]): 0
- Survivors (Mus musculus [13]): 2
- Survivors (Mus musculus [14]): 8
- Survivors (Mus musculus [15]): 0

SMILES: CC[C@]1(O)C[C@@H]2CN(CCc3c([nH]c4ccccc34)[C@@](C(=O)OC)(c3cc4c(cc3OC)N(C)[C@H]3[C@@](O)(C(N)=O)[C@H](O)[C@]5(CC)C=CCN6CC[C@]43[C@@H]65)C2)C1 [VINDESINE]
- Survivors (Mus musculus [16]): 0
- ILS at 2.5 mg/kg/day (Mus musculus [17]): 31%
- Survivors (Mus musculus [18]): 0
- Survivors (Mus musculus [19]): 0
- Survivors (Mus musculus [20]): 0
- ILS at 0.3 mg/kg/day (Mus musculus [21]): 95%

SMILES: CCOC(=O)[C@H](Cc1c[nH]c2ccccc12)NC(=O)[C@@]1(O)[C@H](O)[C@]2(CC)C=CCN3CC[C@@]4(c5cc([C@@]6(C(=O)OC)C[C@H]7C[N@](CCc8c6[nH]c6ccccc86)C[C@](O)(CC)C7)c(OC)cc5N(C)[C@@]14C)[C@@H]32
- ILS at 58 mg/kg/day (Mus musculus [22]): 48.7%
- Survivors (Mus musculus [23]): 1
- Survivors (Mus musculus [24]): 2
- Survivors (Mus musculus [25]): 3
- Survivors (Mus musculus [26]): 0
- ILS at 40 mg/kg/day (Mus musculus [27]): 58.8%
- ILS at 55 mg/kg/day (Mus musculus [28]): > 183%
- Survivors (Mus musculus [29]): 2
- ILS at 60 mg/kg/day (Mus musculus [30]): > 426%
- ILS at 60 mg/kg/day (Mus musculus [31]): > 224%
- ILS at 65 mg/kg/day (Mus musculus [32]): 82%
- ILS at 65 mg/kg/day (Mus musculus [33]): 88%
- Survivors (Mus musculus [34]): 5
- Survivors (Mus musculus [35]): 3
- Survivors (Mus musculus [36]): 0
- Survivors (Mus musculus [37]): 7
- Survivors (Mus musculus [38]): 2
- Survivors (Mus musculus [39]): 0
- Survivors (Mus musculus [40]): 5
